Measured values taken from paper PMC8055291 (Journal of Inflammation Research, 2021).

Columns and labels:
Test in all cases: SPR analysis
Assay type in all cases: binding
[1] = target: mitogen-activated protein kinase (MAPK1) (Homo sapiens, UniProt P28482); conditions: for kon: read-out: Ka (association rate constant); for koff: read-out: Kd (dissociation rate constant)
In short: (§1)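 Each protein was amine-coupled to the chip after NHS/EDC (1:1, v/v) activation, at 14,874 RU (MMP-9), 11,000 RU (MAPK1), 11,800 RU (NFKB1) and 11,000 RU (TNF-α). A reference channel was activated and blocked without protein. Analytes flowed at 30 μL/min, with 60 s association and 120 s dissociation. Curves were fitted with 1:1 Langmuir and steady-state affinity models to give Ka, Kd and KD.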

[2] = target: T1, nuclear factor kappa B (NFKB1) (Homo sapiens, UniProt P19838)
T1 sequence (P19838 1-968): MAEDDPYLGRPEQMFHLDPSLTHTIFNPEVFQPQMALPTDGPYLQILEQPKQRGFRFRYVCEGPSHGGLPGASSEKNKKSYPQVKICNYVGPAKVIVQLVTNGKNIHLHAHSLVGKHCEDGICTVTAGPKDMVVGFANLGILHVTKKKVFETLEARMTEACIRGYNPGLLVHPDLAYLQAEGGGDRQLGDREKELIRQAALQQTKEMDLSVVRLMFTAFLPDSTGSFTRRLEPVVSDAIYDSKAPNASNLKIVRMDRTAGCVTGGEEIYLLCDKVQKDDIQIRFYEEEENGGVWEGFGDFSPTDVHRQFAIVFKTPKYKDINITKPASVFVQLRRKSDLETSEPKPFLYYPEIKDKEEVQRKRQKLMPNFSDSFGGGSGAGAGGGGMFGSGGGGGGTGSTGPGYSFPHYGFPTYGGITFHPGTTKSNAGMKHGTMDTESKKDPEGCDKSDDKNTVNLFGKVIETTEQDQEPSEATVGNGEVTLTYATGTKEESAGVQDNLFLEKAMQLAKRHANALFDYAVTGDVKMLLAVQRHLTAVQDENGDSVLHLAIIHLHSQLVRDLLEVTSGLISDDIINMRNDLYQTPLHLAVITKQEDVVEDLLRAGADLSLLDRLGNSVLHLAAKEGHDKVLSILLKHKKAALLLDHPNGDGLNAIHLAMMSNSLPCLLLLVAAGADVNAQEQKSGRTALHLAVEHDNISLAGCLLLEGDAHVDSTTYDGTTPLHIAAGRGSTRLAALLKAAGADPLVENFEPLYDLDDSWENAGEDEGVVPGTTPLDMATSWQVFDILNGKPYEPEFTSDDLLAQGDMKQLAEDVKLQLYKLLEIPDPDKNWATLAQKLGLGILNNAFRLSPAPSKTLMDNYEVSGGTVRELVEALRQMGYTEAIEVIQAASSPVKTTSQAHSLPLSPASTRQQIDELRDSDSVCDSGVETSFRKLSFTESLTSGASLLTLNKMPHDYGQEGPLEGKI
In short: as §1

[3] = target: matrix metalloproteinase-9 (MMP-9) (Homo sapiens, UniProt P14780)
Sequence of matrix metalloproteinase-9 (MMP-9) (P14780 94-707): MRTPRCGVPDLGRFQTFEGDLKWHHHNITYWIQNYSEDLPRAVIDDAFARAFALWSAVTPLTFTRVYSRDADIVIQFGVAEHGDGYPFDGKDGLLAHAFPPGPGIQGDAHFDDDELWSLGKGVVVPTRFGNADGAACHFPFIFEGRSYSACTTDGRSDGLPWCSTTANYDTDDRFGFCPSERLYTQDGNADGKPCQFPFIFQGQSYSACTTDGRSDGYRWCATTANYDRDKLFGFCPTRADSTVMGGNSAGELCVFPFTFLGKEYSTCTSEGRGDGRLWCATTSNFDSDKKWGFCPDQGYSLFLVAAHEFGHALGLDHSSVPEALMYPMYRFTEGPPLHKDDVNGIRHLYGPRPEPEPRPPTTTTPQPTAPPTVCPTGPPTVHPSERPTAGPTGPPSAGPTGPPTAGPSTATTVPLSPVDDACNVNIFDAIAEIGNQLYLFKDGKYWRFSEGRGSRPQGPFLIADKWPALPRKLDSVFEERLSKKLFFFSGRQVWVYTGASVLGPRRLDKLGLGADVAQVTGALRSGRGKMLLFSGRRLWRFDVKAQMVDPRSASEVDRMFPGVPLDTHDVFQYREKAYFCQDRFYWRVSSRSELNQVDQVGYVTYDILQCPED
In short: as §1

[4] = target: tumor necrosis factor (TNF-α) (Homo sapiens, UniProt P01375)
Sequence of tumor necrosis factor (TNF-α) (P01375 77-233 limits assumed): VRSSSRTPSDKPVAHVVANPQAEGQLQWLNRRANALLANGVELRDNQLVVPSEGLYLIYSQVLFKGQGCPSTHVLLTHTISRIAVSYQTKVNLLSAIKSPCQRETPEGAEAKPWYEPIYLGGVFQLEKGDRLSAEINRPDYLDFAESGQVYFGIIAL
In short: as §1

Sequence of mitogen-activated protein kinase (MAPK1) (P28482 whole entry): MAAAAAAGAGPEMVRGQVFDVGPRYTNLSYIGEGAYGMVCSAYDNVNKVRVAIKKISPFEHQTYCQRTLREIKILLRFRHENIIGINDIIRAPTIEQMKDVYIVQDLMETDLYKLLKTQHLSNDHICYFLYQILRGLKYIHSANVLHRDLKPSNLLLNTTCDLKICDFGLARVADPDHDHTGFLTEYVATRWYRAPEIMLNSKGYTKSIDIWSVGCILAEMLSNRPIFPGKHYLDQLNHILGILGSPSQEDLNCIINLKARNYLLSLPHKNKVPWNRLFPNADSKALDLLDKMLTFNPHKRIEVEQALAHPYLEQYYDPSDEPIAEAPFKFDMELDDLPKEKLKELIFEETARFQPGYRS

Q: With `CC(C)=CCc1cc2c(cc1O)O[C@H](c1ccc(O)cc1)CC2=O` [Bavachin] as the compound, how does the Kd [1] read?
A: The Kd was 26.6 µM.

Q: And the kon [1]?
A: The kon was 9290 M⁻¹ s⁻¹.

Q: What about the koff [1] of the same compound?
A: The koff was 0.247 s⁻¹.

Q: `COc1cc2c(cc1CC=C(C)C)C(=O)C[C@@H](c1ccc(O)cc1)O2` [Bavachinin A] was tested. Which Kd [1] did it give?
A: Its Kd is 6.05 µM.

Q: For `COc1ccc(-c2coc3cc(O)ccc3c2=O)cc1` [Formononetin], which Kd [2] is on record?
A: Its Kd is 32.5 µM.

Q: `O=C(/C=C/c1ccc(O[C@@H]2O[C@H](CO)[C@@H](O)[C@H](O)[C@H]2O)cc1)c1ccc(O)cc1O` [Isoliquiritin] was tested. Which Kd [3] did it give?
A: Its Kd is 2.7 µM.

Q: What about the Kd [4] of the same compound?
A: The Kd was 3.6 µM.

Q: For `O=C1C[C@@H](c2ccc(O[C@@H]3O[C@H](CO)[C@@H](O)[C@H](O)[C@H]3O)cc2)Oc2cc(O)ccc21` [Liquiritin], which Kd [3] is on record?
A: The Kd was 105 µM.

Q: And the kon ([3]; read-out: Ka (association rate constant))?
A: The kon was 251 M⁻¹ s⁻¹.

Q: And the koff ([3]; read-out: Kd (dissociation rate constant))?
A: The koff was 0.0264 s⁻¹.

Q: What about the Kd [1] of the same compound?
A: Its Kd is 382 µM.

Q: What about the kon [1] of the same compound?
A: Its kon is 258 M⁻¹ s⁻¹.

Q: And the koff [1]?
A: Its koff is 0.0984 s⁻¹.

Q: With `COc1ccc(-c2coc3cc(O[C@@H]4O[C@H](CO)[C@@H](O)[C@H](O)[C@H]4O)ccc3c2=O)cc1` [Ononin] as the compound, how does the Kd [1] read?
A: The Kd was 41.4 µM.
